# pEC50: −log10 of the molar value. The source made the active and inactive calls. The rule behind the calls is not given here.
# Experiments:
# [1] = Toxicity in BALB/c mouse infected with bioluminescent Trypanosoma brucei brucei GVR35-VSL2 expressing red-shifted luciferase assessed as lack of activity in animal at 20 mg/kg, po administered once daily for 4 days; assay type: organism-based; settings: in vivo, 96 h, time 4 day
# Method in brief: (§1)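 Infected BALB/c mice (bioluminescent T. brucei, 30,000 parasites) dosed i.p. or orally once daily for 4 days starting day 4 post-infection; observed for piloerection, hunching, shaking, lack of activity and body weight change.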
# [2] = tested on: Trypanosoma brucei; experiment: Antitrypanosomal activity against blood stream form of Trypanosoma brucei 221a variant assessed as parasite growth inhibition measured after 48 hrs by resazurin dye based fluorescence analysis; assay type: functional, organism-based
# Method in brief: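 Bloodstream-form T. b. brucei 221a (MiTat1.2a) in modified Iscove's medium at 37 °C, started at 2.5×10^4 mL^-1 with a concentration range. After 48 h, resazurin was added for a further 16 h. Fluorescence read at ex 545/em 590 nm. EC50 and EC90 taken from three independent replicates.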
# [3] = tested on: Trypanosoma brucei; experiment: Antitrypanosomal activity against blood stream form of Trypanosoma brucei 221a variant assessed as lethality at >=1.2 nM incubated for 3 days followed by replacement with fresh medium without compound and measured for 12 days by resazurin dye based fluorescence analysis relative to control; assay type: functional; settings: time 3 day
# Method in brief: (§2)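 Bloodstream-form T. brucei seeded in flasks at 10^5 mL^-1 with a range of compound concentrations. Every 24 h parasites were sub-cultured back to 10^5 mL^-1 in continued compound presence, through day 10. Growth reported as cumulative parasite number. In a washout arm, parasites were exposed for 3 days, moved to compound-free medium and followed for 12 days.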
# [4] = Apparent permeability across basolateral to apical side in MDCK-MDR1 cells at 10 uM measured for 60 mins by LC-MS/MS analysis; assay type: ADME, cell-based, Canis lupus familiaris; settings: dog, mdck-mdr1, 1 h, 10 µM
# Method in brief: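 MDCKII-hMDR1 monolayers on inserts, compound 10 μM (1% DMSO) in duplicate, 60 min at 37 °C, bidirectional, with and without elacridar 2 μM. Amprenavir as P-gp control, Lucifer yellow for monolayer integrity; compound quantified by LC–MS/MS.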
# [5] = tested on: Trypanosoma brucei brucei; experiment: (§3) Antitrypanosomal activity against stage-1 bioluminescent Trypanosoma brucei brucei GVR35-VSL2 expressing red-shifted luciferase infected in BALB/c mouse assessed as reduction in parasite growth by measuring curation rate at 20 mg/kg, po administered once daily for 4 days starting from 4 days post infection by luciferase based bioluminescence assay relative to control; assay type: functional; set-up: scale not given: the % may be the effect or the level left; settings: time 4 day
# Method in brief: (§4)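 BALB/c mice infected with 30,000 bioluminescent bloodstream-form T. brucei; dosing i.p. or oral from 4 days post-infection, single or once daily for 4 days. Monitored by in vivo imaging after i.p. d-luciferin 150 mg kg⁻¹ under isoflurane, with total body flux from dorsal plus ventral images. Cure required negativity by both in vivo and ex vivo imaging.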
# [6] = tested on: Trypanosoma brucei brucei; experiment: as §3, with “growth without relapse” for “growth by measuring curation rate”, “at 5 to” for “at”, “mg/kg, ip” for “mg/kg, po”, “assay” for “assay relative to control”; assay type: functional, organism-based; settings: dose 5-20 mg/kg, time 4.0 day; method in brief: as §4
# [7] = Drug localization in lysosomes of Trypanosoma brucei bloodstream form at 10 ug/ml measured after 6 hrs in presence of bafilomycin Al by TbCatL antibody based immunofluorescence microscopy; assay type: ADME, subcellular, Lysosome; settings: dose 10 µg/ml
# Method in brief: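 Parasites exposed to compound 10 μg mL⁻¹ for 6 h, with or without BafA1 8 nM; fixed 4% PFA, permeabilized 0.1% Triton X-100, blocked 1% BSA, rabbit anti-TbCatL 1:200 overnight at 4 °C, then Alexa 488 anti-rabbit 2 μg mL⁻¹ 1 h at 37 °C; fluorescence microscopy.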
# [8] = tested on: Trypanosoma brucei; experiment: Resistance development in blood stream form of Trypanosoma brucei assessed as fold increase in resistance at 10 ug/ml preincubated for 6 hrs with bafilomycin Al followed by compound addition and measured after 48 hrs by resazurin dye-based analysis; assay type: functional; settings: dose 10 µg/ml
# Method in brief: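 Bloodstream-form T. brucei pre-incubated 6 h in 4 or 8 nM bafilomycin A1, then given compound and kept in BafA1. The run then followed the 48 h microtiter resazurin assay: start at 2.5×10^4 mL^-1, 37 °C, 16 h resazurin, fluorescence ex 545/em 590 nm. Done in triplicate.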
# [9] = tested on: Plasmodium falciparum; experiment: Antiplasmodial activity against Plasmodium falciparum 3D7 infected in human erythrocytes assessed as inhibition of asexual parasite development measured after 96 hrs by fluorescence based assay; assay type: functional, organism-based; settings: 3D7, Erythrocyte
# Method in brief: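 3D7 asexual parasites in human erythrocytes (RPMI 1640, 0.5% Albumax II, 50 μM hypoxanthine, 2 mM L-glutamine, 5% CO2), 2% parasitemia/1% hematocrit; compound in DMSO dilutions, 96 h at 37 °C. Freeze-thaw, SYBR green lysis buffer, 1 h, fluorescence ex 485/em 535 nm. Normalized to DMSO and 1 μM dihydroartemisinin; EC50 from triplicate independent dose-response curves.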
# [10] = Toxicity in BALB/c mouse infected with bioluminescent Trypanosoma brucei brucei GVR35-VSL2 expressing red-shifted luciferase assessed as shaking in animal at 20 mg/kg, po administered once daily for 4 days; assay type: organism-based; settings: in vivo, 96 h, time 4 day; method in brief: as §1
# [11] = tested on: Trypanosoma brucei; experiment: Antitrypanosomal activity against blood stream form of Trypanosoma brucei 221a variant assessed as parasite growth inhibition at 0.15 to 4.8 nM preincubated for 24 hrs followed by subculturing with fresh medium with compounds and measured after 2 days by resazurin dye based fluorescence analysis; assay type: functional, organism-based; settings: dose 0.15-4.8 nM, time 3.0 day; method in brief: as §2
# [12] = Toxicity in BALB/c mouse infected with bioluminescent Trypanosoma brucei brucei GVR35-VSL2 expressing red-shifted luciferase assessed as shaking in animal at 0.25 to 20 mg/kg, ip administered once daily for 4 days; assay type: organism-based; settings: in vivo, 96 h, dose 0.25-20 mg/kg, time 4 day; method in brief: as §1
# [13] = Toxicity in BALB/c mouse infected with bioluminescent Trypanosoma brucei brucei GVR35-VSL2 expressing red-shifted luciferase assessed as hunching in animal at 0.25 to 20 mg/kg, ip administered once daily for 4 days; assay type: organism-based; settings: in vivo, 96 h, dose 0.25-20 mg/kg, time 4 day; method in brief: as §1
# [14] = Drug localization in lysosomes of Trypanosoma brucei bloodstream form at 10 ug/ml by fluorescence microscopy; assay type: ADME, subcellular, Lysosome; settings: TDE = time-dependent effect, time 1-24 hrs, dose 10 µg/ml
# Method in brief: (§5)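 Bloodstream-form T. brucei incubated with compound 10 μg mL⁻¹ for 60 or 180 min or 24 h; fixed in 4% PFA, mounted with DAPI, imaged by fluorescence microscopy (ex 550/em 585 nm).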
# [15] = Toxicity in BALB/c mouse infected with bioluminescent Trypanosoma brucei brucei GVR35-VSL2 expressing red-shifted luciferase assessed as piloerection in animal at 0.25 to 20 mg/kg, ip administered once daily for 4 days; assay type: organism-based; settings: in vivo, 96 h, dose 0.25-20 mg/kg, time 4 day; method in brief: as §1
# [16] = Metabolic stability in mouse liver microsomes assessed as half life at 1 uM measured upto 60 mins in presence of NADPH by LC-MS/MS analysis; assay type: ADME, Microsome; settings: 1 h
# [17] = Drug localization in kinetoplast of Trypanosoma brucei bloodstream form at 10 ug/ml measured for 180 mins by fluorescence microscopy; assay type: ADME, subcellular; settings: 3 h, dose 10 µg/ml; method in brief: as §5
# [18] = Selectivity index, ratio of EC50 for cytotoxicity against rat L6 cells to EC50 for antitrypanosomal activity against bloodstream form of Trypanosoma brucei brucei 221a variant; assay type: toxicity, cell-based; settings: read-out: Ratio EC50
# Method in brief: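 L6 rat myoblasts seeded at 1×10^4 mL^-1 in RPMI-1640 with a compound concentration range for 6 days at 37 °C. Resazurin added for 6 h, then fluorescence read.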
# [19] = Drug localization in nucleus of Trypanosoma brucei bloodstream form at 10 ug/ml measured for 180 mins by fluorescence microscopy; assay type: ADME, subcellular; settings: 3 h, dose 10 µg/ml; method in brief: as §5
smiles,measurement,setting,value
CS(=O)(=O)O.CS(=O)(=O)O.N=C(N)c1ccc2nc(C3CCC(c4nc5ccc(C(=N)N)cc5s4)CC3)sc2c1 (stereo not given),Activity,[1],Non-Toxic
same,pEC50,[2]; 48 h,9.00
same,EC90,[2]; time 48 hrs,1 nM
same,Activity,[3],100%
same,Papp,[4],0.4 10^-6 cm/s
same,Activity,[5],20%
same,Activity,[6],Active
same,Drug uptake,[7],Not Active
same,fold change (FC),[8],5
same,pEC50,[9],7.60
same,Activity,[10],Non-Toxic
same,Activity,[11],Active
same,Activity,[12],Non-Toxic
same,Activity,[13],Non-Toxic
same,Drug uptake,[14],Tde
same,Activity,[15],Non-Toxic
same,t1/2,[16],> 1 h
same,Drug uptake,[17],Not Active
same,selectivity ratio,[18],26300
same,Drug uptake,[19],Not Active

# — ChEMBL document CHEMBL5365494, “Bis-6-amidino-benzothiazole Derivative that Cures Experimental Stage 1 African Trypanosomiasis with a Single Dose” (J Med Chem, 2023)
